Measurements reported in ChEMBL document CHEMBL1127450, “Synthesis and antiviral activity evaluation of some aminoadamantane derivatives” (1994).
≈ marks a conversion by molar mass, not a printed value.

Tests used:
Format in all cases: functional
Vero [1] = test: tested for minimum inhibitory concentration required to cause a microscopically detectable alteration of normal cell morphology by 50% on vero cell line; conditions: Chlorocebus sabaeus
Procedure, shortened: (§1)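 HeLa (human epithelial), MDCK (Madin-Darby canine kidney) or Vero (African green monkey kidney) cells were scored by microscopy. The value is the minimum concentration that causes a detectable alteration of normal cell morphology. Values are averages of at least two separate experiments.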

HEF [2] = test: tested for minimum inhibitory concentration required to reduce virus-induced cytopathicity by 50% on HEF cell line infected with HSV-2 virus; conditions: Homo sapiens
Procedure, shortened: (§2)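 Human embryonic skin-muscle fibroblasts (HEF) were infected with the stated virus. The value is the concentration that reduces virus-induced cytopathicity by 50%. Values are averages of at least two separate experiments.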

Vero [3] = test: tested for minimum inhibitory concentration required to reduce virus-induced cytopathicity by 50% on vero cell line infected with Reo 1 virus; conditions: Chlorocebus sabaeus
Procedure, shortened: (§3)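 HeLa (human epithelial), MDCK (Madin-Darby canine kidney) or Vero (African green monkey kidney) cells were infected with the stated virus. The value is the concentration that reduces virus-induced cytopathicity by 50%. Values are averages of at least two separate experiments.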

MDCK [4] = test: tested for minimum inhibitory concentration required to cause a microscopically detectable alteration of normal cell morphology by 50% on MDCK cell line; conditions: Canis lupus familiaris; procedure, shortened: as §1
HEF [5] = test: tested for minimum inhibitory concentration required to reduce virus-induced cytopathicity by 50% on HEF cell line infected with vaccinia virus; conditions: Homo sapiens; procedure, shortened: as §2
HEF [6] = test: tested for minimum inhibitory concentration required to reduce […] by 50% on HEF cell line; conditions: Homo sapiens
Procedure, shortened: (§4)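 Human embryonic lung fibroblasts (HEF) were used for cell proliferation. The value is the concentration that reduces cell proliferation by 50%. Values are averages of at least two separate experiments.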

Vero [7] = test: tested for minimum inhibitory concentration required to reduce virus-induced cytopathicity by 50% on vero cell line infected with semliki forest virus; conditions: Chlorocebus sabaeus; procedure, shortened: as §3
HEF [8] = test: Tested for minimum inhibitory concentration required to reduce virus-induced cytopathicity by 50% on HEF cell line infected with thymidine kinase-deficient herpes simplex virus type 1 (TK-HSV-1); conditions: Homo sapiens; procedure, shortened: as §2
Vero [9] = test: tested for minimum inhibitory concentration required to reduce virus-induced cytopathicity by 50% on vero cell line infected with coxsackie B4 virus; conditions: Chlorocebus sabaeus; procedure, shortened: as §3
HeLa [10] = test: tested for minimum inhibitory concentration required to reduce virus-induced cytopathicity by 50% on HeLa cell line infected with polio 1 virus; conditions: Homo sapiens; procedure, shortened: as §3
MDCK [11] = test: Tested for minimum inhibitory concentration required to reduce virus-induced cytopathicity by 50% on MDCK cell line infected with influenza A virus; conditions: Canis lupus familiaris; procedure, shortened: as §3
HeLa [12] = test: Tested for minimum inhibitory concentration required to reduce virus-induced cytopathicity by 50% on HeLa cell line infected with RSV virus; conditions: Homo sapiens; procedure, shortened: as §3
Vero [13] = test: tested for minimum inhibitory concentration required to reduce virus-induced cytopathicity by 50% on vero cell line infected with sindbis virus; conditions: Chlorocebus sabaeus; procedure, shortened: as §3
CCRF-CEM [14] = test: tested for minimum inhibitory concentration required to reduce virus-induced cytopathicity by 50% was evaluated on CEM cell line infected with HIV-1 virus; conditions: Homo sapiens
HEF [15] = test: Tested for minimum inhibitory concentration required to reduce virus-induced cytopathicity by 50% on HEF cell line infected with HSV-1 virus; conditions: Homo sapiens; procedure, shortened: as §2
HeLa [16] = test: tested for minimum inhibitory concentration required to cause a microscopically detectable alteration of normal cell morphology by 50% on HeLa cell line; conditions: Homo sapiens; procedure, shortened: as §1
CCRF-CEM [17] = test: tested for minimum inhibitory concentration required to reduce virus-induced cell viability by 50% on CEM cell line; conditions: Homo sapiens
CCRF-CEM [18] = test: tested for minimum inhibitory concentration required to reduce virus-induced cytopathicity by 50% on CEM cell line infected with HIV-2 virus; conditions: Homo sapiens
Vero [19] = test: Tested for minimum inhibitory concentration required to reduce virus-induced cytopathicity by 50% on vero cell line infected with parainfluenza 3 virus; conditions: Chlorocebus sabaeus; procedure, shortened: as §3
HEF [20] = test: tested for minimum inhibitory concentration required to cause a microscopically detectable alteration of normal cell morphology by 50% on HEF cell line; conditions: Homo sapiens
Procedure, shortened: (§5)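 Human embryonic skin-muscle fibroblasts (HEF) were used. The value is the minimum concentration that causes a microscopically detectable alteration of normal cell morphology. Values are averages of at least two separate experiments.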

HEF [21] = test: tested for minimum inhibitory concentration required to reduce virus-induced cytopathicity by 50% on HEF cell line infected with vesicular stomatitis virus; conditions: Homo sapiens; procedure, shortened: as §2
MDCK [22] = test: Tested for minimum inhibitory concentration required to reduce virus-induced cytopathicity by 50% on MDCK cell line infected with influenza B virus; conditions: Canis lupus familiaris; procedure, shortened: as §3
HeLa [23] = test: Tested for minimum inhibitory concentration required to reduce virus-induced cytopathicity by 50% on HeLa cell line infected with polio 1 virus; conditions: Homo sapiens; procedure, shortened: as §3
CCRF-CEM [24] = test: Tested for minimum inhibitory concentration required to reduce virus-induced cytopathicity by 50% was evaluated on CEM cell line infected with HIV-1 virus; conditions: Homo sapiens
Vero [25] = test: Tested for minimum inhibitory concentration required to reduce virus-induced cytopathicity by 50% on vero cell line infected with semliki forest virus; conditions: Chlorocebus sabaeus; procedure, shortened: as §3
Vero [26] = test: Tested for minimum inhibitory concentration required to reduce virus-induced cytopathicity by 50% on vero cell line infected with coxsackie B4 virus; conditions: Chlorocebus sabaeus; procedure, shortened: as §3
Vero [27] = test: Tested for minimum inhibitory concentration required to reduce virus-induced cytopathicity by 50% on vero cell line infected with sindbis virus; conditions: Chlorocebus sabaeus; procedure, shortened: as §3
CCRF-CEM [28] = test: Tested for minimum inhibitory concentration required to reduce virus-induced cell viability by 50% on CEM cell line.; conditions: Homo sapiens
CCRF-CEM [29] = test: Tested for minimum inhibitory concentration required to reduce virus-induced cytopathicity by 50% on CEM cell line infected with HIV-2 virus; conditions: Homo sapiens
HEF [30] = test: Tested for minimum inhibitory concentration required to reduce virus-induced cytopathicity by 50% on HEF cell line infected with vesicular stomatitis virus; conditions: Homo sapiens; procedure, shortened: as §2
HEF [31] = test: Tested for minimum inhibitory concentration required to cause a microscopically detectable alteration of normal cell morphology by 50% on HEF cell line; conditions: Homo sapiens; procedure, shortened: as §5
HeLa [32] = test: Tested for minimum inhibitory concentration required to cause a microscopically detectable alteration of normal cell morphology by 50% on HeLa cell line; conditions: Homo sapiens; procedure, shortened: as §1
Vero [33] = test: Tested for minimum inhibitory concentration required to reduce virus-induced cytopathicity by 50% on vero cell line infected with Reo 1 virus; conditions: Chlorocebus sabaeus; procedure, shortened: as §3
Vero [34] = test: Tested for minimum inhibitory concentration required to cause a microscopically detectable alteration of normal cell morphology by 50% on vero cell line; conditions: Chlorocebus sabaeus; procedure, shortened: as §1
HEF [35] = test: Tested for minimum inhibitory concentration required to reduce virus-induced cytopathicity by 50% on HEF cell line infected with vaccinia virus; conditions: Homo sapiens; procedure, shortened: as §2
MDCK [36] = test: Tested for minimum inhibitory concentration required to cause a microscopically detectable alteration of normal cell morphology by 50% on MDCK cell line; conditions: Canis lupus familiaris; procedure, shortened: as §1
HEF [37] = test: Tested for minimum inhibitory concentration required to reduce virus-induced cytopathicity by 50% on HEF cell line infected with HSV-2 virus; conditions: Homo sapiens; procedure, shortened: as §2
HEF [38] = test: Tested for minimum inhibitory concentration required to reduce […] by 50% on HEF cell line; conditions: Homo sapiens; procedure, shortened: as §4

SMILES: C1CN(CC2CC2)C2(C1)C1CC3CC(C1)CC2C3 (centres undefined)
- MIC50 (Vero [1]): > 400 µg/mL
- MIC50 (HEF [2]): > 400 µg/mL
- MIC50 (Vero [3]): > 400 µg/mL
- MIC50 (MDCK [4]): 100 µg/mL (≈ 407 µM)
- MIC50 (HEF [5]): 100 µg/mL (≈ 407 µM)
- MIC50 (HEF [6]): > 200 µg/mL
- MIC50 (Vero [7]): > 400 µg/mL
- MIC50 (HEF [8]): ≥ 400 µg/mL
- MIC50 (Vero [9]): > 400 µg/mL
- MIC50 (HeLa [10]): > 400 µg/mL
- MIC50 (MDCK [11]): ≥ 40 µg/mL
- MIC50 (HeLa [12]): ≥ 150 µg/mL
- MIC50 (Vero [13]): > 400 µg/mL
- MIC50 (CCRF-CEM [14]): > 200 µg/mL
- MIC50 (HEF [15]): 300 µg/mL (≈ 1220 µM)
- MIC50 (HeLa [16]): > 400 µg/mL
- MIC50 (CCRF-CEM [17]): > 200 µg/mL
- MIC50 (CCRF-CEM [18]): > 200 µg/mL
- MIC50 (Vero [19]): > 400 µg/mL
- MIC50 (HEF [20]): > 400 µg/mL
- MIC50 (HEF [21]): 150 µg/mL (≈ 611 µM)
- MIC50 (MDCK [22]): > 100 µg/mL

SMILES: O=C(Nc1ccc(Cl)cc1)N1CCCC12C1CC3CC(C1)CC2C3 (centres undefined)
- MIC50 (HeLa [23]): > 70 µg/mL
- MIC50 (CCRF-CEM [24]): > 1.6 µg/mL
- MIC50 (Vero [25]): > 70 µg/mL
- MIC50 (Vero [26]): > 70 µg/mL
- MIC50 (Vero [27]): > 70 µg/mL
- MIC50 (CCRF-CEM [28]): 3.4 µg/mL (≈ 9.86 µM)
- MIC50 (CCRF-CEM [29]): > 1.6 µg/mL
- MIC50 (HEF [30]): > 20 µg/mL
- MIC50 (HEF [8]): > 20 µg/mL
- MIC50 (HEF [31]): 40 µg/mL (≈ 116 µM)
- MIC50 (HeLa [32]): 100 µg/mL (≈ 290 µM)
- MIC50 (MDCK [11]): 2.4 µg/mL (≈ 6.96 µM)
- MIC50 (HeLa [12]): > 20 µg/mL
- MIC50 (Vero [33]): > 70 µg/mL
- MIC50 (Vero [34]): 100 µg/mL (≈ 290 µM)
- MIC50 (HEF [35]): > 20 µg/mL
- MIC50 (HEF [15]): > 20 µg/mL
- MIC50 (MDCK [36]): 20 µg/mL (≈ 58 µM)
- MIC50 (HEF [37]): > 20 µg/mL
- MIC50 (HEF [38]): 150 µg/mL (≈ 435 µM)
- MIC50 (Vero [19]): > 70 µg/mL
- MIC50 (MDCK [22]): > 20 µg/mL
